ChEMBL document CHEMBL1821590, “Novel dihydropyrimidines and its pyrazole derivatives: synthesis and pharmacological screening” (Eur J Med Chem, 2011)
Values after ≈ are worked out from the molar mass of the structure shown.

Tests used:
Assay type in all cases: functional
[1] = Antioxidant activity assessed as nitric oxide radical scavenging activity after 150 mins
Summary of the method: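 10 mM sodium nitroprusside (4 mL), PBS pH 7.4 (1 mL) and sample or ascorbic acid in DMSO (1 mL, 12.5–100 µg/mL), incubated 150 min at 25 °C. Nitrite detected with sulphanilic acid (5 min) then naphthylethylenediamine (30 min, diffused light). Read at […]. Triplicate. % inhibition = [1 − (Vt/Vc)] × 100. IC50 derived from it.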

[2] = Antioxidant activity assessed as hydrogen peroxide scavenging activity after 10 mins
Summary of the method: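 H2O2 (20 mM) in PBS pH 7.4. 1 mL of sample or ascorbic acid in methanol (12.5–100 µg/mL) added to 2 mL H2O2 solution. A230 read after 10 min. % inhibition = [1 − (Vt/Vc)] × 100. Triplicate, averaged. IC50 derived from % inhibition across concentrations.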

[3] = Antioxidant activity assessed as inhibition of lipid peroxidation using egg lecithin liposomes incubated for 1 hr
Summary of the method: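 Egg lecithin (3 mg/mL, phosphate buffer pH 7.4) sonicated 10 min to form liposomes. Sample or ascorbic acid (12.5–100 µg/mL) added. Peroxidation induced with FeCl3 and L-ascorbic acid, 1 h at 37 °C. Stopped with HCl/TCA/TBA/BHA, boiled 15 min, centrifuged, supernatant read at 532 nm. Triplicate. % inhibition vs control. IC50 derived.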

[4] = Antioxidant activity assessed as potassium ferricyanide ion reducing power after 20 mins
Summary of the method: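 Oyaizu method. Samples or ascorbic acid in DMF (12.5–100 µg/mL) mixed with 0.2 M phosphate buffer pH 6.6 and 1% potassium ferricyanide, 20 min at 50 °C. 10% TCA added, centrifuged. Supernatant mixed with water and 0.1% FeCl3, read at 700 nm. % = [(Vt/Vc) − 1] × 100. IC50 derived.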

[5] = Antiinflammatory activity assessed as inhibition of albumin denaturation at 100 ug/ml by UV-visible spectrophotometry
Summary of the method: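 Compounds dissolved in minimal DMF, diluted in PBS pH 7.4 (final DMF <2.5%). 1 mL test solution (100 µg/mL) plus 1 mL 1% albumin in PBS, 15 min at 27 ± 1 °C, then heated 10 min at 60 ± 1 °C. After cooling, turbidity read at 660 nm. % inhibition = [(Vt/Vc) − 1] × 100 against a no-drug control. Triplicate, averaged. Diclofenac standard.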

Metaphire posthuma [6] = assay: Anthelmintic activity against Pheretima posthuma assessed as time taken for complete parasite paralysis at 0.1% w/v
Summary of the method: (§1)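 Earthworms (Pheretima posthuma) exposed to test solutions at 0.1, 0.2 and 0.5% w/v; time in minutes to complete paralysis (worms motionless) recorded. Albendazole as standard. Mean of three determinations ± S.D.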

Metaphire posthuma [7] = assay: Anthelmintic activity against Pheretima posthuma assessed as time taken for complete parasite paralysis at 0.2% w/v; summary of the method: as §1
Metaphire posthuma [8] = assay: Anthelmintic activity against Pheretima posthuma assessed as time taken for complete parasite paralysis at 0.5% w/v; summary of the method: as §1
Metaphire posthuma [9] = assay: Anthelmintic activity against Pheretima posthuma assessed as time taken for parasite death at 0.1% w/v
Summary of the method: (§2)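 Earthworms (Pheretima posthuma, spelled Perituma posthuma in text) exposed to test compounds at 0.1, 0.2 and 0.5% w/v. Albendazole served as standard, with an untreated control. Paralysis was recorded as the time until worms became motionless, then time to death was recorded, in minutes. Each value is the mean of three determinations with S.D.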

Metaphire posthuma [10] = assay: Anthelmintic activity against Pheretima posthuma assessed as time taken for parasite death at 0.2% w/v; summary of the method: as §2
Metaphire posthuma [11] = assay: Anthelmintic activity against Pheretima posthuma assessed as time taken for parasite death at 0.5% w/v; summary of the method: as §2
Escherichia coli [12] = assay: Antimicrobial activity against Escherichia coli at 25 ug/ml by agar plate diffusion technique; details: read-out: IZ
Summary of the method: (§3)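 Agar plate diffusion against E. coli, P. aeruginosa, S. aureus and B. subtilis, with compounds at 25, 50 and 100 µg/mL. Streptomycin as standard.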

Escherichia coli [13] = assay: Antimicrobial activity against Escherichia coli at 50 ug/ml by agar plate diffusion technique; details: read-out: IZ; summary of the method: as §3
Escherichia coli [14] = assay: Antimicrobial activity against Escherichia coli at 100 ug/ml by agar plate diffusion technique; details: read-out: IZ; summary of the method: as §3
Pseudomonas aeruginosa [15] = assay: Antimicrobial activity against Pseudomonas aeruginosa at 25 ug/ml by agar plate diffusion technique; details: read-out: IZ; summary of the method: as §3
Pseudomonas aeruginosa [16] = assay: Antimicrobial activity against Pseudomonas aeruginosa at 50 ug/ml by agar plate diffusion technique; details: read-out: IZ; summary of the method: as §3
Pseudomonas aeruginosa [17] = assay: Antimicrobial activity against Pseudomonas aeruginosa at 100 ug/ml by agar plate diffusion technique; details: read-out: IZ; summary of the method: as §3
Bacillus subtilis [18] = assay: Antimicrobial activity against Bacillus subtilis at 25 ug/ml by agar plate diffusion technique; details: read-out: IZ; summary of the method: as §3
Bacillus subtilis [19] = assay: Antimicrobial activity against Bacillus subtilis at 50 ug/ml by agar plate diffusion technique; details: read-out: IZ; summary of the method: as §3
Bacillus subtilis [20] = assay: Antimicrobial activity against Bacillus subtilis at 100 ug/ml by agar plate diffusion technique; details: read-out: IZ; summary of the method: as §3
Staphylococcus aureus [21] = assay: Antimicrobial activity against Staphylococcus aureus at 25 ug/ml by agar plate diffusion technique; details: read-out: IZ; summary of the method: as §3
Staphylococcus aureus [22] = assay: Antimicrobial activity against Staphylococcus aureus at 50 ug/ml by agar plate diffusion technique; details: read-out: IZ; summary of the method: as §3
Staphylococcus aureus [23] = assay: Antimicrobial activity against Staphylococcus aureus at 100 ug/ml by agar plate diffusion technique; details: read-out: IZ; summary of the method: as §3
Candida albicans [24] = assay: Antimicrobial activity against Candida albicans at 25 ug/ml by paper disc method; details: read-out: IZ
Summary of the method: (§4)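 Paper disc method against A. niger and C. albicans, with compounds at 25, 50 and 100 µg/mL. Amphotericin-B as standard.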

Candida albicans [25] = assay: Antimicrobial activity against Candida albicans at 50 ug/ml by paper disc method; details: read-out: IZ; summary of the method: as §4
Candida albicans [26] = assay: Antimicrobial activity against Candida albicans at 100 ug/ml by paper disc method; details: read-out: IZ; summary of the method: as §4
Aspergillus niger [27] = assay: Antimicrobial activity against Aspergillus niger at 25 ug/ml by paper disc method; details: read-out: IZ; summary of the method: as §4
Aspergillus niger [28] = assay: Antimicrobial activity against Aspergillus niger at 50 ug/ml by paper disc method; details: read-out: IZ; summary of the method: as §4
Aspergillus niger [29] = assay: Antimicrobial activity against Aspergillus niger at 100 ug/ml by paper disc method; details: read-out: IZ; summary of the method: as §4

Compound	IC50 [1] [µg/mL]	IC50 [2] [µg/mL]	IC50 [3] [µg/mL]	IC50 [4] [µg/mL]	inhibition [5] [%]	Time (Metaphire posthuma [6]) [min]	Time (Metaphire posthuma [7]) [min]	Time (Metaphire posthuma [8]) [min]	Time (Metaphire posthuma [9]) [min]	Time (Metaphire posthuma [10]) [min]	Time (Metaphire posthuma [11]) [min]	zone of inhibition at 25 µg/mL (Escherichia coli [12]) [mm]	zone of inhibition at 50 µg/mL (Escherichia coli [13]) [mm]	zone of inhibition at 100 µg/mL (Escherichia coli [14]) [mm]	zone of inhibition at 25 µg/mL (Pseudomonas aeruginosa [15]) [mm]	zone of inhibition at 50 µg/mL (Pseudomonas aeruginosa [16]) [mm]	zone of inhibition at 100 µg/mL (Pseudomonas aeruginosa [17]) [mm]	zone of inhibition at 25 µg/mL (Bacillus subtilis [18]) [mm]	zone of inhibition at 50 µg/mL (Bacillus subtilis [19]) [mm]	zone of inhibition at 100 µg/mL (Bacillus subtilis [20]) [mm]	other results
CCOC(=O)c1cnn(-c2nc(-c3cccc(O)c3O)c(C#N)c(=O)n2C)c1N	58 (≈ 146 µM)	53 (≈ 134 µM)	49 (≈ 124 µM)	41 (≈ 103 µM)	57.6	60.22	65.54	53.34	70.56	75.78	60.74	13.1	16	22.9	10.3	12.8	20.3	14.4	15.1	21.8	zone of inhibition at 25 µg/mL (Staphylococcus aureus [21]): 12.7 mm; zone of inhibition at 50 µg/mL (Staphylococcus aureus [22]): 16.1 mm; zone of inhibition at 100 µg/mL (Staphylococcus aureus [23]): 20.3 mm; zone of inhibition at 25 µg/mL (Candida albicans [24]): 10.4 mm; zone of inhibition at 50 µg/mL (Candida albicans [25]): 13.3 mm; zone of inhibition at 100 µg/mL (Candida albicans [26]): 17.7 mm; zone of inhibition at 25 µg/mL (Aspergillus niger [27]): 9.48 mm; zone of inhibition at 50 µg/mL (Aspergillus niger [28]): 11.7 mm; zone of inhibition at 100 µg/mL (Aspergillus niger [29]): 17.2 mm
CCOC(=O)c1cnn(-c2nc(-c3cccc(OC)c3OC)c(C#N)c(=O)n2C)c1N	69 (≈ 163 µM)	67 (≈ 158 µM)	57 (≈ 134 µM)	54 (≈ 127 µM)	33.9	75.14	55.1	43.9	87.55	62.12	52.69	10.3	12.4	16.2	9.9	12.3	17.4	11.6	15.1	19.2	zone of inhibition at 25 µg/mL (Staphylococcus aureus [21]): 10.3 mm; zone of inhibition at 50 µg/mL (Staphylococcus aureus [22]): 14.1 mm; zone of inhibition at 100 µg/mL (Staphylococcus aureus [23]): 18.7 mm; zone of inhibition at 25 µg/mL (Candida albicans [24]): 9.41 mm; zone of inhibition at 50 µg/mL (Candida albicans [25]): 13.5 mm; zone of inhibition at 100 µg/mL (Candida albicans [26]): 17 mm; zone of inhibition at 25 µg/mL (Aspergillus niger [27]): 10.8 mm; zone of inhibition at 50 µg/mL (Aspergillus niger [28]): 12.1 mm; zone of inhibition at 100 µg/mL (Aspergillus niger [29]): 18.9 mm
CCOC(=O)c1cnn(-c2nc(-c3ccc(Cl)cc3)c(C#N)c(=O)n2C)c1N	87 (≈ 218 µM)	94 (≈ 236 µM)	88 (≈ 221 µM)	64 (≈ 160 µM)	64.6	49.28	41.03	34.76	64.72	58.23	56.33	14.7	19.5	25	11.8	17.1	25.7	14.2	16.7	25.4	zone of inhibition at 25 µg/mL (Staphylococcus aureus [21]): 13.1 mm; zone of inhibition at 50 µg/mL (Staphylococcus aureus [22]): 17.1 mm; zone of inhibition at 100 µg/mL (Staphylococcus aureus [23]): 22 mm; zone of inhibition at 25 µg/mL (Candida albicans [24]): 12.2 mm; zone of inhibition at 50 µg/mL (Candida albicans [25]): 16 mm; zone of inhibition at 100 µg/mL (Candida albicans [26]): 21.8 mm; zone of inhibition at 25 µg/mL (Aspergillus niger [27]): 11.6 mm; zone of inhibition at 50 µg/mL (Aspergillus niger [28]): 15.6 mm; zone of inhibition at 100 µg/mL (Aspergillus niger [29]): 23.8 mm
CCOC(=O)c1cnn(-c2nc(-c3ccco3)c(C#N)c(=O)n2C)c1N	108 (≈ 305 µM)	104 (≈ 294 µM)	116 (≈ 327 µM)	91 (≈ 257 µM)	42.2	47.26	42.22	45.98	58.76	55.23	54.82	13	14.2	18	9.19	12.1	19.9	12.9	14.1	18.3	zone of inhibition at 25 µg/mL (Staphylococcus aureus [21]): 10.9 mm; zone of inhibition at 50 µg/mL (Staphylococcus aureus [22]): 14.1 mm; zone of inhibition at 100 µg/mL (Staphylococcus aureus [23]): 17.7 mm; zone of inhibition at 25 µg/mL (Candida albicans [24]): 10.9 mm; zone of inhibition at 50 µg/mL (Candida albicans [25]): 12.3 mm; zone of inhibition at 100 µg/mL (Candida albicans [26]): 18 mm; zone of inhibition at 25 µg/mL (Aspergillus niger [27]): 10.1 mm; zone of inhibition at 50 µg/mL (Aspergillus niger [28]): 13.1 mm; zone of inhibition at 100 µg/mL (Aspergillus niger [29]): 20.4 mm
